IC50 and MIC data for five compounds are collected here from ChEMBL document CHEMBL1781911, “Verrucamides A-D, antibacterial cyclopeptides from Myrothecium verrucaria” (J Nat Prod, 2011).

In brackets after ≈: the same amount, converted by molar mass. Square brackets hold non-standard residues; d marks the D form. Peptide text beside a SMILES is read from it. NMeT = CN[C@H](C(=O)O)[C@@H](C)O; aIle = CC[C@@H](C)[C@H](N)C(=O)O; dNMeF = CN[C@H](Cc1ccccc1)C(=O)O; NMeV = CN[C@H](C(=O)O)C(C)C; NMeS = CN[C@@H](CO)C(=O)O; dNMeA = CN[C@H](C)C(=O)O

The experiment has as its system Staphylococcus aureus. In words: Antibacterial activity against Staphylococcus aureus Col CGMCC 1.2465 after 24 hrs by NCCLS […] method. It is filed as functional, organism-based. The note with it: COL CGMCC 1.2465, 24 h. In a few lines:
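Broth microdilution in triplicate per NCCLS guidance; strain grown in Mueller-Hinton broth, 3-4 colonies cultured at 37 °C for 24 h, final inoculum 10^6 cells/mL in MHB. Samples from 10 mg/mL DMSO stocks, serially diluted; ampicillin positive control. Incubated 37 °C for 24 h, growth read as absorbance at 595 nm.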
Turning to `CC[C@@H](C)[C@@H]1NC(=O)CNC(=O)[C@@H](C)N(C)C(=O)[C@H](C(C)C)NC(=O)[C@H]([C@@H](C)O)N(C)C(=O)[C@H](C(C)C)NC(=O)[C@H]([C@@H](C)O)N(C)C(=O)[C@H](C(C)C)NC(=O)CNC(=O)[C@@H](Cc2ccccc2)N(C)C(=O)[C@H](C(C)C)NC(=O)[C@H](CO)NC(=O)[C@H]([C@H](C)CC)N(C)C(=O)[C@H](CO)N(C)C1=O` [VERRUCAMIDE A], the IC50 (in general, the concentration that gives 50% inhibition) was 3.59 mg/L (≈ 2.54 µM) and the MIC (commonly the smallest concentration in the dilution series that meets the test's criterion for growth inhibition) stood at 10 mg/L (≈ 7.06 µM).

With `CC1(C)S[C@@H]2[C@H](NC(=O)[C@H](N)c3ccccc3)C(=O)N2[C@H]1C(=O)O` [AMPICILLIN], the IC50 is 0.09 mg/L (≈ 0.258 µM) and the MIC was found to be 0.625 mg/L (≈ 1.79 µM).

In the case of `CC[C@@H](C)[C@H]1C(=O)N[C@@H](CO)C(=O)N[C@@H](C(C)C)C(=O)N(C)[C@H](Cc2ccccc2)C(=O)NCC(=O)N[C@@H](C(C)C)C(=O)N(C)[C@@H]([C@@H](C)O)C(=O)N[C@@H](C(C)C)C(=O)N(C)[C@@H]([C@@H](C)O)C(=O)N[C@@H](C(C)C)C(=O)N(C)[C@H](C)C(=O)NCC(=O)N[C@@H](C(C)C)C(=O)N(C)[C@@H](CO)C(=O)N1C` [VERRUCAMIDE C], the IC50 was found to be 4.45 mg/L (≈ 3.17 µM) and the MIC is 10 mg/L (≈ 7.13 µM).

In the case of `CC[C@@H](C)[C@@H]1NC(=O)CNC(=O)[C@@H](C)N(C)C(=O)[C@H](C(C)C)NC(=O)[C@H]([C@@H](C)O)N(C)C(=O)[C@H](C(C)C)NC(=O)[C@H]([C@@H](C)O)N(C)C(=O)[C@H](C(C)C)NC(=O)CNC(=O)[C@@H](Cc2ccccc2)N(C)C(=O)[C@H](C(C)C)NC(=O)[C@H](CO)NC(=O)[C@H](C(C)C)N(C)C(=O)[C@H](CO)N(C)C1=O` [VERRUCAMIDE B] (cyclo(GV[NMeT]V[NMeT]V[dNMeA]G[aIle][NMeS][NMeV]SV[dNMeF])), the midpoint of inhibition, the IC50, lay at 5.31 mg/L (≈ 3.79 µM) and inhibition of growth (MIC) required 20 mg/L (≈ 14.3 µM).

`CC(C)[C@@H]1NC(=O)[C@H]([C@@H](C)O)N(C)C(=O)[C@H](C(C)C)NC(=O)[C@H]([C@@H](C)O)N(C)C(=O)[C@H](C(C)C)NC(=O)CNC(=O)[C@@H](Cc2ccccc2)N(C)C(=O)[C@H](C(C)C)NC(=O)[C@H](CO)NC(=O)[C@H](C(C)C)N(C)C(=O)[C@H](CO)N(C)C(=O)[C@H](C(C)C)NC(=O)CNC(=O)[C@@H](C)N(C)C1=O` [VERRUCAMIDE D] showed an IC50 of 9.09 mg/L (≈ 6.55 µM) and an MIC of 40 mg/L (≈ 28.8 µM).
